# Test results reported in ChEMBL document CHEMBL1145475, “Expression and purification of an active form of the Mycobacterium leprae DNA gyrase and its inhibition by quinolones” (Antimicrob Agents Chemother, 2007).
# The source made the active and inactive calls. No cut-off for these calls is given here.
# System: Mycobacterium leprae
# Test: Antibacterial activity in Mycobacterium leprae infected mouse foot-pad model assessed as parasite killing at >150 mg/kg/day after 9 months
# Assay type: functional
row,SMILES,Activity
1,O=C(O)c1cn(C2CC2)c2cc(N3CCNCC3)c(F)cc2c1=O [CIPROFLOXACIN],>99%

# System: Mycobacterium leprae
# Test: Inhibition of Mycobacterium leprae recombinant DNA gyrase expressed in Escherichia coli assessed as inhibition of pBR322 DNA supercoiling
# Outline: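 His-tagged M. leprae GyrA and GyrB were expressed separately in E. coli, purified by nickel chelate chromatography, and reconstituted (1 U gyrase). Substrate was 0.4 μg relaxed pBR322 in 40 mM Tris-HCl pH 7.5, 25 mM KCl, 20 mM Mg acetate, 2 mM spermidine, 4 mM DTT, tRNA, BSA, and 3 mM ATP, run 1 h at 30°C.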
row,SMILES,IC50
1,O=C(O)c1cn(C2CC2)c2cc(N3CCNCC3)c(F)cc2c1=O [CIPROFLOXACIN],3.5 µg/mL
2,CCn1cc(C(=O)O)c(=O)c2cc3c(cc21)OCO3 [OXOLINIC ACID],170 µg/mL
3,N[C@@H]1CN(c2c(F)cc3c(=O)c(C(=O)O)cn([C@@H]4C[C@@H]4F)c3c2Cl)CC12CC2 [SITAFLOXACIN ANHYDROUS],1 µg/mL
4,NC1CCN(c2c(F)cc3c(=O)c(C(=O)O)cn(C4CC4)c3c2Cl)C1 (stereo not drawn) [CLINAFLOXACIN],3 µg/mL
5,C[C@H]1NCc2cc(-c3ccc4c(=O)c(C(=O)O)cn(C5CC5)c4c3OC(F)F)ccc21 [GARENOXACIN],3.5 µg/mL
6,CCn1cc(C(=O)O)c(=O)c2cc(F)c(N3CCN(C)CC3)cc21 [PEFLOXACIN],23 µg/mL
7,CC1CN(c2cc3c(cc2F)c(=O)c(C(=O)O)cn3-c2ccc(F)cc2F)CCN1 (stereo not drawn) [TEMAFLOXACIN],26 µg/mL
8,C[C@@H]1CN(c2c(F)c(N)c3c(=O)c(C(=O)O)cn(C4CC4)c3c2F)C[C@H](C)N1 [SPARFLOXACIN],5 µg/mL
9,C[C@H]1COc2c(N3CCN(C)CC3)c(F)cc3c(=O)c(C(=O)O)cn1c23.C[C@H]1COc2c(N3CCN(C)CC3)c(F)cc3c(=O)c(C(=O)O)cn1c23.O [LEVOFLOXACIN],7 µg/mL
10,COc1c(N2CCNC(C)C2)c(F)cc2c(=O)c(C(=O)O)cn(C3CC3)c12 (stereo not drawn) [GATIFLOXACIN],2 µg/mL
11,CCn1cc(C(=O)O)c(=O)c2ccc(C)nc21 [NALIDIXIC ACID],300 µg/mL
12,CC1COc2c(N3CCN(C)CC3)c(F)cc3c(=O)c(C(=O)O)cn1c23 (stereo not drawn) [OFLOXACIN],10 µg/mL

# System: Mycobacterium leprae
# Test: Antibacterial activity in Mycobacterium leprae infected mouse foot-pad model assessed as parasite killing at 15 mg/kg/day after 9 months
# Assay type: functional
row,SMILES,Activity
1,C[C@@H]1CN(c2c(F)c(N)c3c(=O)c(C(=O)O)cn(C4CC4)c3c2F)C[C@H](C)N1 [SPARFLOXACIN],>99%

# System: Mycobacterium leprae
# Test: Antibacterial activity against Mycobacterium leprae at 5 ug/mL after 11 to 18 days
# Assay type: functional
row,SMILES,Activity
1,O=C(O)c1cn(C2CC2)c2cc(N3CCNCC3)c(F)cc2c1=O [CIPROFLOXACIN],32
2,CCn1cc(C(=O)O)c(=O)c2cc(F)c(N3CCN(C)CC3)cc21 [PEFLOXACIN],29
3,CC1CN(c2cc3c(cc2F)c(=O)c(C(=O)O)cn3-c2ccc(F)cc2F)CCN1 (stereo not drawn) [TEMAFLOXACIN],29
4,CC1COc2c(N3CCN(C)CC3)c(F)cc3c(=O)c(C(=O)O)cn1c23 (stereo not drawn) [OFLOXACIN],20

# System: Mycobacterium leprae
# Test: Antibacterial activity in Mycobacterium leprae infected mouse foot-pad model assessed as parasite killing at 25 mg/kg/day after 9 months
# Assay type: functional
row,SMILES,Activity
1,N[C@@H]1CN(c2c(F)cc3c(=O)c(C(=O)O)cn([C@@H]4C[C@@H]4F)c3c2Cl)CC12CC2 [SITAFLOXACIN ANHYDROUS],>99%

# System: Mycobacterium leprae
# Test: Antibacterial activity in Mycobacterium leprae infected mouse foot-pad model assessed as parasite killing at >300 mg/kg/day after 9 months
# Assay type: functional
row,SMILES,Activity
1,CCn1cc(C(=O)O)c(=O)c2cc(F)c(N3CCN(C)CC3)cc21 [PEFLOXACIN],>99%

# System: Mycobacterium leprae
# Test: Effect on Mycobacterium leprae recombinant DNA gyrase expressed in Escherichia coli assessed as enhancement of supercoiled pBR322 DNA cleavage
SMILES,Activity,CC25
CCn1cc(C(=O)O)c(=O)c2cc3c(cc21)OCO3 [OXOLINIC ACID],inactive,
N[C@@H]1CN(c2c(F)cc3c(=O)c(C(=O)O)cn([C@@H]4C[C@@H]4F)c3c2Cl)CC12CC2 [SITAFLOXACIN ANHYDROUS],,0.5 µg/mL
NC1CCN(c2c(F)cc3c(=O)c(C(=O)O)cn(C4CC4)c3c2Cl)C1 (stereo not drawn) [CLINAFLOXACIN],,0.6 µg/mL
C[C@H]1NCc2cc(-c3ccc4c(=O)c(C(=O)O)cn(C5CC5)c4c3OC(F)F)ccc21 [GARENOXACIN],,3 µg/mL
CC1CN(c2cc3c(cc2F)c(=O)c(C(=O)O)cn3-c2ccc(F)cc2F)CCN1 (stereo not drawn) [TEMAFLOXACIN],,11 µg/mL
C[C@@H]1CN(c2c(F)c(N)c3c(=O)c(C(=O)O)cn(C4CC4)c3c2F)C[C@H](C)N1 [SPARFLOXACIN],,1 µg/mL
C[C@H]1COc2c(N3CCN(C)CC3)c(F)cc3c(=O)c(C(=O)O)cn1c23.C[C@H]1COc2c(N3CCN(C)CC3)c(F)cc3c(=O)c(C(=O)O)cn1c23.O [LEVOFLOXACIN],,3 µg/mL
COc1c(N2CCNC(C)C2)c(F)cc2c(=O)c(C(=O)O)cn(C3CC3)c12 (stereo not drawn) [GATIFLOXACIN],,1 µg/mL
CCn1cc(C(=O)O)c(=O)c2ccc(C)nc21 [NALIDIXIC ACID],inactive,
CC1COc2c(N3CCN(C)CC3)c(F)cc3c(=O)c(C(=O)O)cn1c23 (stereo not drawn) [OFLOXACIN],,10 µg/mL

# System: Mycobacterium leprae
# Test: Antibacterial activity in Mycobacterium leprae infected mouse foot-pad model assessed as parasite killing at 150 mg/kg/day after 9 months
# Assay type: functional
row,SMILES,Activity
1,COc1c(N2C[C@@H]3CCCN[C@@H]3C2)c(F)cc2c(=O)c(C(=O)O)cn(C3CC3)c12 [MOXIFLOXACIN],>99%
2,CC1COc2c(N3CCN(C)CC3)c(F)cc3c(=O)c(C(=O)O)cn1c23 (stereo not drawn) [OFLOXACIN],>99%

# System: Mycobacterium leprae
# Test: Antibacterial activity in Mycobacterium leprae infected mouse foot-pad model assessed as parasite killing at 50 mg/kg/day after 9 months
# Assay type: functional
row,SMILES,Activity
1,CC1CN(c2cc3c(cc2F)c(=O)c(C(=O)O)cn3-c2ccc(F)cc2F)CCN1 (stereo not drawn) [TEMAFLOXACIN],>99%
